Laboratory results as given in ChEMBL document CHEMBL4118152, “Discovery of Potent and Selective Periphery-Restricted Quinazoline Inhibitors of the Cyclic Nucleotide Phosphodiesterase PDE1” (J Med Chem, 2018).
The source made the active and inactive calls. The calls are words filed in the database; no cut-off is given here.

How the values were obtained:
[1] = target: Dual specificity calcium/calmodulin-dependent 3',5'-cyclic nucleotide phosphodiesterase 1B (Homo sapiens, UniProt Q01064); assay: Inhibition of full length recombinant human PDE1B1 using 3',5'-[3H]cAMP as substrate after 30 mins by scintillation proximity assay
Sequence of Dual specificity calcium/calmodulin-dependent 3',5'-cyclic nucleotide phosphodiesterase 1B (Q01064 whole entry): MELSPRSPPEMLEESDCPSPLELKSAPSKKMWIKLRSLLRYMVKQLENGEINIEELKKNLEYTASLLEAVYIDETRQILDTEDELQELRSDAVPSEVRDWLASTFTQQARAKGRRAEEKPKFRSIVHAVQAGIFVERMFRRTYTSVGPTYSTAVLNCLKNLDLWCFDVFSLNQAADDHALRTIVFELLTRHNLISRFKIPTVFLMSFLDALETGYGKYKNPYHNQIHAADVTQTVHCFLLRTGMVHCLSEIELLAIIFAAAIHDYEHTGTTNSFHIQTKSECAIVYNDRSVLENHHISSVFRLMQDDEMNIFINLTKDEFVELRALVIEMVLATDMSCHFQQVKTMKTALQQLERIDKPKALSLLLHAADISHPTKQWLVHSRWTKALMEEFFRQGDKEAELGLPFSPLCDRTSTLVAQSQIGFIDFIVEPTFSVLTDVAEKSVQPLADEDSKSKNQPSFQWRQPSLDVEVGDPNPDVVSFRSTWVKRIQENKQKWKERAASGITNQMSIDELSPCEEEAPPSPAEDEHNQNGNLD
How it was run: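 Enzymes were human except PDE6A, which was bovine. Each was assayed with cAMP or cGMP substrate, as appropriate to the enzyme, at concentrations below 1/3 of Km. IC50 values are mean ± SEM from n = 3 or more.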

[2] = target: Dual specificity calcium/calmodulin-dependent 3',5'-cyclic nucleotide phosphodiesterase 1A (Homo sapiens, UniProt P54750); assay: Inhibition of full length recombinant human PDE1A using 3',5'-[3H]cAMP as substrate after 30 mins by scintillation proximity assay
Sequence of Dual specificity calcium/calmodulin-dependent 3',5'-cyclic nucleotide phosphodiesterase 1A (P54750 whole entry): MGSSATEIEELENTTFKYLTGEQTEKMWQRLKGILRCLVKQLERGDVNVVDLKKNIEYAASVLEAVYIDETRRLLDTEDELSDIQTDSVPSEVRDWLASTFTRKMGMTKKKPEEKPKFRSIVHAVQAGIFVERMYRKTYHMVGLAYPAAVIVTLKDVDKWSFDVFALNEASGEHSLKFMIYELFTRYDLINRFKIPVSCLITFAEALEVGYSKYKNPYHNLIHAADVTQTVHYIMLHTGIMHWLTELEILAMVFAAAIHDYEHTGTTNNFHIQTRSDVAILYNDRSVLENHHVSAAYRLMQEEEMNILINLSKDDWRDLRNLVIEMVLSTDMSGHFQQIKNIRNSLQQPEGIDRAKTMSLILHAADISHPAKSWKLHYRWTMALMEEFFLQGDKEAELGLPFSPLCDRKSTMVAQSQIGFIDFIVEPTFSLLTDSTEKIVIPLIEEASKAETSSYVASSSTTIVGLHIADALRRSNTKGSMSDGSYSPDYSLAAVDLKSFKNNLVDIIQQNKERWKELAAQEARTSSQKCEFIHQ
How it was run: (§1)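 Human recombinant enzymes; substrate held below 1/3 of Km. IC50 reported as mean ± SEM of at least 3 determinations.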

[3] = target: T1, Dual specificity calcium/calmodulin-dependent 3',5'-cyclic nucleotide phosphodiesterase 1C (Homo sapiens, UniProt Q14123); assay: Inhibition of full length recombinant human PDE1C using 3',5'-[3H]cAMP as substrate after 30 mins by scintillation proximity assay; how it was run: as §1
T1 sequence (Q14123 whole entry): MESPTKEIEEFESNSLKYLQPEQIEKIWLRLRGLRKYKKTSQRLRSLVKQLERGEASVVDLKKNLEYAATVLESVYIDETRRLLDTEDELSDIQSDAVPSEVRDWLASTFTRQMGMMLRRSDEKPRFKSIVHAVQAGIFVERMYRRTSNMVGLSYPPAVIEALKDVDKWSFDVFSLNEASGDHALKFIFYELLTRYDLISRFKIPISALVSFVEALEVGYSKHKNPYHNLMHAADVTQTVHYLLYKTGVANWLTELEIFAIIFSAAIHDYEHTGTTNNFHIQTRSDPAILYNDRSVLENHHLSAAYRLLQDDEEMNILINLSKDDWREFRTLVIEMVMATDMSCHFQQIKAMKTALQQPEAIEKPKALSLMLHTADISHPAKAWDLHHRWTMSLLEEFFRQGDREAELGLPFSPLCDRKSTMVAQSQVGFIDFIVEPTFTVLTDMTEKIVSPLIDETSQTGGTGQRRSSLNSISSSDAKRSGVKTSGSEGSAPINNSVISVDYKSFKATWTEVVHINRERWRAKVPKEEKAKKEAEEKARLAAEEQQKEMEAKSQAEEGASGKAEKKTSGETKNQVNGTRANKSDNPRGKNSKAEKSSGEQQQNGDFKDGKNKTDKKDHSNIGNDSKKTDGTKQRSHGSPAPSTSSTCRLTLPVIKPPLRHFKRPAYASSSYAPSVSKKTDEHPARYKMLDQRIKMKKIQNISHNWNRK

[4] = target: T2, cGMP-inhibited 3',5'-cyclic phosphodiesterase 3A (Homo sapiens, UniProt Q14432); assay: Inhibition of PDE3A in soluble protein extracts of human myocardium assessed as Ca2+/calmodulin stimulated substrate hydrolysis using 3',5'-[3H]cGMP as substrate relative to control; conditions: concentration not given here
T2 sequence (Q14432 whole entry): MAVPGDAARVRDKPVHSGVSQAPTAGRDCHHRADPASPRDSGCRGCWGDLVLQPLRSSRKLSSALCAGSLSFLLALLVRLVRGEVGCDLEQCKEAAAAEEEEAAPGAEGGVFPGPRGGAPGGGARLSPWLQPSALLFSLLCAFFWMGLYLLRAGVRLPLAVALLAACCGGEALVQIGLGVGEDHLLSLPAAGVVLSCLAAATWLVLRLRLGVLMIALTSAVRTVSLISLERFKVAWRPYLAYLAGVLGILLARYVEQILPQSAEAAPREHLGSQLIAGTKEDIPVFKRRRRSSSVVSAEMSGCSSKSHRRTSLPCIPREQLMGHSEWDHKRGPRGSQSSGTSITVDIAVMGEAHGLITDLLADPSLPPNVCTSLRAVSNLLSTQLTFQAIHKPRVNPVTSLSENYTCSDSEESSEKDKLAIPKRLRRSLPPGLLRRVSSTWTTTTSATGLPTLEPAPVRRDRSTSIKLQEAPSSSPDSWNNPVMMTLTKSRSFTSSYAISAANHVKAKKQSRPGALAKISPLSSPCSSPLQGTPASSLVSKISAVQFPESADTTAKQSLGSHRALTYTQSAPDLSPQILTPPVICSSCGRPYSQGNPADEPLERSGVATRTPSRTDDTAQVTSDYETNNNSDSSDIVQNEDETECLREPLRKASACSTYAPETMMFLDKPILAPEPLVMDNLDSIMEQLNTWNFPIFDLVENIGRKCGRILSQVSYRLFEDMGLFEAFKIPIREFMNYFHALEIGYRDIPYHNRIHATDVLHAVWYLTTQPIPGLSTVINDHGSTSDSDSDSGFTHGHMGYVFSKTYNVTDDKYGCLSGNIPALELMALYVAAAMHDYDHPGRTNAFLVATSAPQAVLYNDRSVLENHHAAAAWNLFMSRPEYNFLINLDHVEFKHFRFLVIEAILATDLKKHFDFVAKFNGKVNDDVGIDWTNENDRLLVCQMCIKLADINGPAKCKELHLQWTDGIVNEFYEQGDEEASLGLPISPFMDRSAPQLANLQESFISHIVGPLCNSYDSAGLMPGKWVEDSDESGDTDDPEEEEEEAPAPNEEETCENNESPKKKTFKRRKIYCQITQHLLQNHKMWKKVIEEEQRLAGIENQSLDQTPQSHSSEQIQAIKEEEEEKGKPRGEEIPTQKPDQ
How it was run: (§2)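 Soluble protein extracts from human left ventricle, test agent 1.0 µM, [3H]cAMP or [3H]cGMP substrate at 0.1 µM. Total activity was measured with CaCl2 plus exogenous calmodulin, and a parallel reaction was run with the Ca2+ chelator EGTA. Ca2+/calmodulin-dependent activity is total minus the EGTA activity; inhibition is given relative to control.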

[5] = target: T1, Dual specificity calcium/calmodulin-dependent 3',5'-cyclic nucleotide phosphodiesterase 1C; assay: Inhibition of recombinant C-terminal FLAG tagged human PDE1C expressed in HEK293 cells using 3',5'-[3H]cAMP as substrate
[6] = target: T2, cGMP-inhibited 3',5'-cyclic phosphodiesterase 3A; assay: Inhibition of recombinant human PDE3A expressed in HEK293 cells using 3',5'-[3H]cAMP as substrate
How it was run: (§3)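 Recombinant enzymes were assayed for hydrolysis of cAMP or cGMP, with substrate at 0.1 µM. The inhibitor was tested at 1.0 µM.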

[7] = target: T2, cGMP-inhibited 3',5'-cyclic phosphodiesterase 3A; assay: Inhibition of PDE3A in soluble protein extracts of human myocardium assessed as Ca2+/calmodulin stimulated substrate hydrolysis using 3',5'-[3H]cAMP as substrate relative to control; conditions: concentration not given here; how it was run: as §2
[8] = target: T3, cGMP-specific 3',5'-cyclic phosphodiesterase (Homo sapiens, UniProt O76074); assay: Inhibition of recombinant human PDE5A expressed in HEK293 cells using 3',5'-[3H]cGMP as substrate; how it was run: as §3
[9] = target: T3, cGMP-specific 3',5'-cyclic phosphodiesterase; assay: Inhibition of PDE5A in soluble protein extracts of human myocardium using 3',5'-[3H]cGMP as substrate at 1 uM relative to control
[10] = target: T2, cGMP-inhibited 3',5'-cyclic phosphodiesterase 3A; assay: Inhibition of recombinant human PDE3A expressed in HEK293 cells using 3',5'-[3H]cGMP as substrate; how it was run: as §3
[11] = target: T3, cGMP-specific 3',5'-cyclic phosphodiesterase; assay: Inhibition of PDE5A in soluble protein extracts of human myocardium assessed as Ca2+/calmodulin stimulated substrate hydrolysis using 3',5'-[3H]cGMP as substrate relative to control; conditions: concentration not given here; how it was run: as §2
[12] = target: T3, cGMP-specific 3',5'-cyclic phosphodiesterase; assay: Inhibition of recombinant human PDE5 expressed in HEK293 cells using 3',5'-[3H]cGMP as substrate at 1 uM
How it was run: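 Recombinant enzymes were tested at 1.0 µM inhibitor with cAMP or cGMP substrate at 0.1 µM. Read-out is hydrolytic activity relative to control.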

[13] = target: T2, cGMP-inhibited 3',5'-cyclic phosphodiesterase 3A; assay: Inhibition of PDE3A in soluble protein extracts of human myocardium using 3',5'-[3H]cAMP as substrate at 1 uM relative to control
[14] = target: T2, cGMP-inhibited 3',5'-cyclic phosphodiesterase 3A; assay: Inhibition of PDE3A in soluble protein extracts of human myocardium using 3',5'-[3H]cGMP as substrate at 1 uM relative to control
HEK293 = assay: Inhibition of recombinant human PDE3 expressed in HEK293 cells using 3',5'-[3H]cAMP as substrate at 1 uM; how it was run: as §3
[15] = target: T3, cGMP-specific 3',5'-cyclic phosphodiesterase; assay: Inhibition of PDE5A in soluble protein extracts of human myocardium using 3',5'-[3H]cAMP as substrate at 1 uM relative to control
[16] = target: T1, Dual specificity calcium/calmodulin-dependent 3',5'-cyclic nucleotide phosphodiesterase 1C; assay: Inhibition of recombinant C-terminal FLAG tagged human PDE1C expressed in HEK293 cells using 3',5'-[3H]cGMP as substrate
[17] = target: T3, cGMP-specific 3',5'-cyclic phosphodiesterase; assay: Inhibition of PDE5A in soluble protein extracts of human myocardium assessed as Ca2+/calmodulin stimulated substrate hydrolysis using 3',5'-[3H]cAMP as substrate relative to control; conditions: concentration not given here; how it was run: as §2

Structure (SMILES): CCC(CC)Nc1ncnc2c(OC)c(OC)c(OC)cc12
- IC50 [1]: 35 nM

Structure (SMILES): COc1ccc2c([C@H]3CCc4ccc(Cl)cc43)ncnc2c1OC
- IC50 [1]: 4.5 nM

Structure (SMILES): COc1ccc2c(N[C@H](C)Cc3cc(C)[nH]n3)ncnc2c1OC
- IC50 [1]: 596 nM
- IC50 [2]: 777 nM
- IC50 [3]: 579 nM

Structure (SMILES): COc1cc2ncnc(NC(C)Cc3cc(C)n[nH]3)c2cc1OC (racemic)
- IC50 [1]: 52 nM

Structure (SMILES): COc1ccc2c(NC(C)Cc3cc(C)[nH]n3)ncnc2c1OC (racemic)
- inhibition [4]: 90%
- IC50 [1]: 21 nM
- IC50 [5]: 56 nM
- IC50 [6]: 101000 nM
- inhibition [7]: 90%
- IC50 [8]: 30300 nM
- inhibition [9]: 80%
- IC50 [10]: 369000 nM
- inhibition [11]: 90%
- inhibition [12]: Active
- inhibition [13]: 76%
- IC50 [2]: 118 nM
- IC50 [3]: 83 nM
- inhibition [14]: 80%
- inhibition (HEK293): Active
- inhibition [15]: 76%
- IC50 [16]: 110 nM
- inhibition [17]: 90%

Structure (SMILES): COc1cc2c(NC(C)Cc3cc(C)n[nH]3)ncnc2c(OC)c1OC (racemic)
- IC50 [1]: 27 nM
